The values that follow come from the RNAGym collection of RNA variant scans (doi:10.1126/science.aae0568).

B1: tRNA (parent)
chain: GUUCCGUUGGCGUAAUGGUAACGCGUCUCCCUCCUAAGGAGAAGACUGCGGGUUCGAGUCCCGUACGGAACG

Variants at the floor of the assay were thinned out.

Variants of B1 are the subject of the data set. Nature of the data set: yeast fitness relative to wild type (ratio to wild type); higher = fitter; tRNA-Arg(CCU), competitive growth, 37 C, YPD. Put shortly:
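Changes in genotype frequencies gave Darwinian fitness relative to wild type. Frequencies were read by 100-nucleotide paired-end sequencing of gene amplicons before and after pooled Saccharomyces cerevisiae strains, carrying tRNA-Arg(CCU) gene variants at the native locus, were competed in YPD at 37°C for 24 hours in six replicates. A genotype was kept only with ≥ 100 starting reads, and estimates < 0.5 were set to 0.5.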
As for GUUCCGUUGACGUAAUGGUAACGCGUGUCCCUCCUAAGGAGAAGACUCCGGGUUCGAGUCCAGUACGGAACG [G10A C27G G48C C62A], the yeast fitness is not above 0.5. For GUUCCGUUGACGUAAUGGUAACGCGUCUCCUUCCUAAGGAGAAGACUGCGGGUUCGAGUCCCGUACGGAACG [G10A C31U], the yeast fitness is 0.662. On to GUUCCGUUGACGUAAUGGUAACGCGUCUCCAUCCUAAGGAGAAGACUGCGGGUUCGAGUCCCGUACGGAACG [G10A C31A], for which the yeast fitness was determined as 0.637.

As to GUUCCGUUGACGUAAUGGUAACGGGUCUCCCUCUUAAGGAGAAGACUGCGGGUUCGAGUCCCGUACGGAACG [G10A C24G C34U], the yeast fitness is not above 0.5. Next, GUUCCGUUGACGUAAUGGUAACGAGUAUCCCUCCUAAGGAGAAGGCUGCGGGUUCGAGUCCCGUACGGAACG [G10A C24A C27A A45G]: not above 0.5; GUUCCGUUGACGUAAUGGUAACGCGUCUCUCUCCUAAGGAGAAGACUGCAGGUUCGAGUCCCGUACGGAACG [G10A C30U G50A]: 0.529. For GUUCCGUUGACGUAAUGGUAACGCGUCUCCUUCCUAAGGAGGAGACUGCGGGUUCGAGUCCCGUACGGAACG [G10A C31U A42G], the yeast fitness is not above 0.5. Turning to GUUCCGUUGACGUAAUGGUAAGGCGUUUCCCUCCUAAGGAGAAGACUGCGGGUUCAAGUCCCGUACGGAACG [G10A C22G C27U G56A], the yeast fitness is not above 0.5.

In the case of GUUCCGUUGACGUAAUGGUAACGGGUCUCCCUCCUAAGGAGAGGACUGCGGGUUCGAGUCCCGUACGGAACG [G10A C24G A43G], the yeast fitness is not above 0.5. To GUUCCGUUGACGUAAUGGUAACGCGUCUCCAUCCUACGGAGAAGACUGCGGGUUCGAGUCCCGUACGGAACG [G10A C31A A37C] belongs not above 0.5; to GUUCCGUUGACGUAAUGGUAACGCGUCUCACUCCUAAGGAGAAGACUGCGGGUUCGAGUCCCGUACGGAGCG [G10A C30A A70G], not above 0.5. To GUUCCGUUGACGUAAUGGUAACGCGUCUCACUCCUAAGGACAAGACUGCGGGUUCGAGUGCCGUACGGAUCG [G10A C30A G41C C60G A70U] belongs 0.645; to GUUCCGUUGACGUAAUGGUAACGCGUCUCUCUCCUAAGGAGAAGACAGCGGGUUCGAGUCCCGUACCGAACG [G10A C30U U47A G67C], not above 0.5. Next, GUUCCGUUGACGUAAUGGUAACGAGUCUCCCUCCUAAGGAGAAAACUGCGGGUUCGAGUCCCGUACGGAACG [G10A C24A G44A]: 0.553; GUUCCGUUGACGUAAUGGUAACGCGUCUCCUUCCUAAGGAGAAGACUGCGGGUUCGAGUCCCGUUCGGAACG [G10A C31U A65U]: 0.566; GUUCCGUUGACGUAAUGGUAACGCGUCUCCAUCCUAAGGAGAAGACUGCGGGUUUGAGUCCCAUACGGAACG [G10A C31A C55U G63A]: not above 0.5. Consider GUUCCGUUGACGUAAUGGUAACGAGUCUCCCUCCUAAGGAGAAAACUGCGGGUUCGAGUCCCGUUCGGAACG [G10A C24A G44A A65U], for which the yeast fitness is not above 0.5. For GUUCCGUUGACGUAAUGGUAACGCGUCUGCCUCCUAAGGAGAAGACUGCGGGUUCGAGUCCCGUACGGAACG [G10A C29G], the yeast fitness worked out at 0.522. Take GUUCCGUUGACGUAAUGGUAACGCGUCUCUCUCCUAAGGAGAAGACUGCGGGUUCGAGUGCCGUACGGAACG [G10A C30U C60G]: the yeast fitness was not above 0.5. Next, GUUCCGUUGACGUAAUGGUAACGCGUCUCUCUCCUAAGGAGAAGACUGCAGGUUCGAGUCCCGUACGGAUCG [G10A C30U G50A A70U]: not above 0.5; GUUCCGUUGACGUAAUGGUAACGCGUGUCCCUCCUAAGGAGAAGACUGCGGGUUAGAGUCACGUACGGAACG [G10A C27G C55A C61A]: not above 0.5.

Consider GUUCCGUUGACGUAAUGGUAACGCGUCUCACUCCUAAGGAGACGACUGCGGGUUCGUGUCCCGUACGGAACG [G10A C30A A43C A57U], for which the yeast fitness is not above 0.5. Next, GUUCCGUUGACGUAAUGGUAACGGGUCUCCCUCCUAAGGAGAAGACUGCGGGUUCGAGUCCUGUACGGAACG [G10A C24G C62U]: 0.54; GUUCCGUUGACGUAAUGGUAACGUGUGUCCCUCCUAAGGAGAAGACUGCGGGUUCGAGUCCCGUACGGAACG [G10A C24U C27G]: not above 0.5. In the case of GUUCCGUUGACGUAAUGGUAACGCGUCUACCUCGUAAGGAGACGACUGCGGGUUCGAGUGCCGUAUGGAACG [G10A C29A C34G A43C C60G C66U], the yeast fitness was not above 0.5. Next, GUUCCGUUGACGUAAUGGUAACGCGUCUCCCUUCUAAGGAGAACGCUGCGGGUUCGAGUCCCGUACGGAACG [G10A C33U G44C A45G]: not above 0.5; GUUCCGUUGACGUAAUGGUAACGCGUAUCCCUCUUAAGGAGAAGACUGCGGGUUCGGGUCCCGUACGGAACG [G10A C27A C34U A57G]: not above 0.5; GUUCCGUUGACGUAAUGGUAAGGCGUCUCCCUCCUAGAGAGAAGACUGCGCGGUCGAGUCCCGUACGGAACG [G10A C22G A37G G38A G51C U53G]: not above 0.5.

GUUCCGUUGACGUAAUGGUAACGCGUCUCUCUCCUAAGGAGAAGAAUGCGGGUUCGAGUCCCGUAUGGAACG [G10A C30U C46A C66U]: the yeast fitness is not above 0.5. GUUCCGUUGACGUAAUGGUAACGCGUCUCCUUCCUAAGGAGAACACUGCGGGUUCGAGUCCCGUACGGUACG [G10A C31U G44C A69U]: the yeast fitness is not above 0.5.

As to GUUCCGUUGACGUAAUGGUAACGGGUUUCCCUCCUAAGGAGAAGACUGCGGGUUCGAGUCCCGUACGGAACG [G10A C24G C27U], the yeast fitness came to 0.547. Next, GUUCCGUUGACGUAAUGGUAACGCGUCUCCUUCCUAACGAAAAGACUGCGGGUUCGAGUCCCAUACGCGACG [G10A C31U G38C G41A G63A G68C A69G]: not above 0.5. Next, GUUCCGUUGACGUAAUGGUAACGCGUCUCCUUCCUAACGAGAAGACUGCGGGUUCGAGUCCCGUACAGAACG [G10A C31U G38C G67A]: not above 0.5.

On to GUUCCGUUGACGUAAUGGUAACGAGUCUCCCUCCUAAGGAGAAGCCUGCGGGUUCGUGUCCCGUACGGAACG [G10A C24A A45C A57U], for which the yeast fitness was determined as 0.63. Consider GUUCCGUUGAUGUAAUGGUAAUGCGUCUCCCUCCUAAGGAGAAGACUGCGGGUUCGUGUCCCGUACGGAACG [G10A C11U C22U A57U], for which the yeast fitness was not above 0.5. Next, GUUCCGUUGACGUAAUGGUAACGCGUCUCUCUCCUAAGGAGAUGACUGCGGGUUAGAGUCCCGUACGGAACG [G10A C30U A43U C55A]: not above 0.5; GUUCCGUUGACGUAAUGGUAACGCGUCUCCCUUCUAAGGAGAAGACUGUGGGUUCGAGUCCCGUACGGAACG [G10A C33U C49U]: 0.663.
